From ChEMBL document CHEMBL1255444, “In vitro antibacterial activities of JNJ-Q2, a new broad-spectrum fluoroquinolone” (Antimicrob Agents Chemother, 2010)
Converted amounts (≈) assume the structure as drawn.

How the values were obtained:
Assay type in all cases: functional
Pseudomonas aeruginosa = experiment: Antibacterial activity against Pseudomonas aeruginosa ATCC 27853 by broth microdilution method
How it was run: (§1)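 MICs by CLSI M07-A7 broth microdilution in cation-adjusted Mueller-Hinton medium. For S. pneumoniae the medium was supplemented with 5% lysed horse blood. CLSI quality control strains were run alongside as appropriate.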

Streptococcus pneumoniae [1] = experiment: Antibacterial activity against Streptococcus pneumoniae isolate OC6608 by broth microdilution method
How it was run: (§2)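 CLSI M07-A7 broth microdilution MIC. Medium was cation-adjusted Mueller-Hinton broth. For S. pneumoniae it was Mueller-Hinton supplemented with 5% lysed horse blood. CLSI quality-control strains were included as appropriate.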

Staphylococcus aureus [2] = experiment: Antibacterial activity against methicillin-resistant Staphylococcus aureus isolate OC4222 harboring gyrA S84L and parC S80F mutant gene by broth microdilution method; how it was run: as §2
Streptococcus pneumoniae [3] = experiment: Antibacterial activity against Streptococcus pneumoniae isolate OC7189 by broth microdilution method; how it was run: as §2
Staphylococcus aureus [4] = experiment: Antibacterial activity against methicillin-resistant Staphylococcus aureus isolate OC8530 harboring gyrA S84L and parC I143V mutant gene by broth microdilution method
How it was run: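 CLSI M07-A7 broth microdilution MIC in cation-adjusted Mueller-Hinton medium. For S. pneumoniae the medium was supplemented with 5% lysed horse blood. CLSI quality-control strains were included as appropriate.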

Providencia stuartii = experiment: Antibacterial activity against Providencia stuartii by broth microdilution method; how it was run: as §1
Streptococcus pneumoniae [5] = experiment: Antibacterial activity against Streptococcus pneumoniae OC7452 harboring parC S79Y mutant gene by agar dilution method
How it was run: (§3)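 MICs for the resistance-selection studies were determined by CLSI agar dilution on Mueller-Hinton medium. For S. pneumoniae the medium was supplemented with 5% lysed horse blood. For MRSA fluctuation-assay strains an arithmetic agar dilution scheme was used for a more precise MIC.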

Streptococcus pneumoniae [6] = experiment: Antibacterial activity against Streptococcus pneumoniae isolate OC5462 by broth microdilution method; how it was run: as §2
Enterococcus faecalis = experiment: Antibacterial activity against Enterococcus faecalis ATCC 29212 by broth microdilution method; how it was run: as §1
Streptococcus pneumoniae [7] = experiment: Antibacterial activity against Streptococcus pneumoniae isolate OC7348 by broth microdilution method; how it was run: as §2
Staphylococcus aureus [8] = experiment: Antibacterial activity against methicillin-resistant Staphylococcus aureus isolate OC11521 harboring gyrA S84L/S85P, parC E84G mutant gene by broth microdilution method; how it was run: as §2
Proteus mirabilis = experiment: Antibacterial activity against Proteus mirabilis by broth microdilution method; how it was run: as §1
Staphylococcus aureus [9] = experiment: Antibacterial activity against methicillin-, ciprofloxacin-resistant Staphylococcus aureus by broth microdilution method; how it was run: as §2
Serratia marcescens = experiment: Antibacterial activity against Serratia marcescens by broth microdilution method; how it was run: as §1
[10] = system: Staphylococcus epidermidis; experiment: Antibacterial activity against methicillin-, ciprofloxacin-resistant Staphylococcus epidermidis by broth microdilution method
Staphylococcus aureus [11] = experiment: Antibacterial activity against methicillin-resistant Staphylococcus aureus isolate OC11696 by broth microdilution method; how it was run: as §2
Streptococcus pneumoniae [12] = experiment: Antibacterial activity against Streptococcus pneumoniae isolate OC6585 by broth microdilution method; how it was run: as §2
Staphylococcus aureus [13] = experiment: Antibacterial activity against methicillin-resistant Staphylococcus aureus isolate OC2838 by broth microdilution method; how it was run: as §2
Staphylococcus aureus [14] = experiment: Antibacterial activity against methicillin-resistant Staphylococcus aureus isolate OC11223 by broth microdilution method; how it was run: as §2
Streptococcus pneumoniae [15] = experiment: Antibacterial activity against Streptococcus pneumoniae OC7453 harboring gyrA S81F mutant gene by agar dilution method; how it was run: as §3
Staphylococcus aureus [16] = experiment: Antibacterial activity against methicillin-resistant Staphylococcus aureus isolate OC12501 by broth microdilution method; how it was run: as §2
Staphylococcus aureus [17] = experiment: Antibacterial activity against methicillin-susceptible Staphylococcus aureus by broth microdilution method
Streptococcus pneumoniae [18] = experiment: Antibacterial activity against Streptococcus pneumoniae OC6755 harboring gyrA S81F and parC S79Y mutant gene by agar dilution method; how it was run: as §3
Streptococcus pneumoniae [19] = experiment: Antibacterial activity against Streptococcus pneumoniae isolate OC7368 by broth microdilution method; how it was run: as §2
Staphylococcus aureus [20] = experiment: Antibacterial activity against methicillin-resistant Staphylococcus aureus by broth microdilution method; how it was run: as §2
Streptococcus pneumoniae [21] = experiment: Antibacterial activity against Streptococcus pneumoniae isolate OC7376 by broth microdilution method; how it was run: as §2
Moraxella catarrhalis = experiment: Antibacterial activity against Moraxella catarrhalis by broth microdilution method; how it was run: as §1
Streptococcus pneumoniae [22] = experiment: Antibacterial activity against Streptococcus pneumoniae R6 by agar dilution method; how it was run: as §3
Streptococcus agalactiae = experiment: Antibacterial activity against Streptococcus agalactiae by broth microdilution method; how it was run: as §1
Streptococcus pyogenes = experiment: Antibacterial activity against Streptococcus pyogenes by broth microdilution method; how it was run: as §1
[23] = system: Staphylococcus epidermidis; experiment: Antibacterial activity against methicillin-resistant Staphylococcus epidermidis by broth microdilution method
Streptococcus pneumoniae [24] = experiment: Antibacterial activity against Streptococcus pneumoniae isolate OC6790 by broth microdilution method; how it was run: as §2
[25] = system: Staphylococcus epidermidis; experiment: Antibacterial activity against methicillin-susceptible Staphylococcus epidermidis by broth microdilution method
Staphylococcus aureus [26] = experiment: Antibacterial activity against methicillin-resistant Staphylococcus aureus isolate OC17042 harboring gyrA S84L/G106D, parC S80F and parE D732N mutant gene by broth microdilution method; how it was run: as §2
[27] = Antibacterial activity against Streptococcus sp. group C by broth microdilution method
How it was run: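 MICs by broth microdilution following CLSI M07-A7 in cation-adjusted Mueller-Hinton medium, using isolates from the J&JPRD culture collection. CLSI quality control strains were included as appropriate.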

Escherichia coli = experiment: Antibacterial activity against ciprofloxacin-resistant Escherichia coli by broth microdilution method; how it was run: as §2
Enterococcus faecium = experiment: Antibacterial activity against Enterococcus faecium by broth microdilution method; how it was run: as §1
Staphylococcus aureus [28] = experiment: Antibacterial activity against Staphylococcus aureus […] by broth microdilution method; how it was run: as §2
Citrobacter freundii = experiment: Antibacterial activity against Citrobacter freundii by broth microdilution method; how it was run: as §1
Klebsiella aerogenes = experiment: Antibacterial activity against Enterobacter aerogenes by broth microdilution method; how it was run: as §1
Streptococcus pneumoniae [29] = experiment: Antibacterial activity against Streptococcus pneumoniae isolate OC6610 by broth microdilution method; how it was run: as §2
Haemophilus influenzae = experiment: Antibacterial activity against Haemophilus influenzae by broth microdilution method; how it was run: as §1
Streptococcus pneumoniae [30] = experiment: Antibacterial activity against Streptococcus pneumoniae ATCC 49619 by broth microdilution method; how it was run: as §1

COc1c(N2C[C@@H]3CCCN[C@@H]3C2)c(F)cc2c(=O)c(C(=O)O)cn(C3CC3)c12 [MOXIFLOXACIN]
MIC50 (Pseudomonas aeruginosa): 2 µg/mL (≈ 4.98 µM) | MIC90 (Pseudomonas aeruginosa): 4 µg/mL (≈ 9.96 µM) | MIC (Streptococcus pneumoniae [1]): 2 µg/mL (≈ 4.98 µM) | MIC (Staphylococcus aureus [2]): 2 µg/mL (≈ 4.98 µM) | MIC (Streptococcus pneumoniae [3]): 0.25 µg/mL (≈ 0.623 µM) | MIC (Staphylococcus aureus [4]): 2 µg/mL (≈ 4.98 µM) | MIC50 (Providencia stuartii): 32 µg/mL (≈ 79.7 µM) | MIC90 (Providencia stuartii): 64 µg/mL (≈ 159 µM) | MIC (Streptococcus pneumoniae [5]): 0.25 µg/mL (≈ 0.623 µM) | MIC (Streptococcus pneumoniae [6]): 1 µg/mL (≈ 2.49 µM) | MIC (Enterococcus faecalis): 0.25 µg/mL (≈ 0.623 µM) | MIC50 (Enterococcus faecalis): 0.25 µg/mL (≈ 0.623 µM) | MIC90 (Enterococcus faecalis): 16 µg/mL (≈ 39.9 µM) | MIC (Streptococcus pneumoniae [7]): 8 µg/mL (≈ 19.9 µM) | MIC (Staphylococcus aureus [8]): 32 µg/mL (≈ 79.7 µM) | MIC50 (Proteus mirabilis): 0.5 µg/mL (≈ 1.25 µM) | MIC90 (Proteus mirabilis): 0.5 µg/mL (≈ 1.25 µM) | MIC50 (Staphylococcus aureus [9]): 4 µg/mL (≈ 9.96 µM) | MIC90 (Staphylococcus aureus [9]): 8 µg/mL (≈ 19.9 µM) | MIC50 (Serratia marcescens): 0.5 µg/mL (≈ 1.25 µM) | MIC90 (Serratia marcescens): 1 µg/mL (≈ 2.49 µM) | MIC50 [10]: 2 µg/mL (≈ 4.98 µM) | MIC90 [10]: 4 µg/mL (≈ 9.96 µM) | MIC (Staphylococcus aureus [11]): 1 µg/mL (≈ 2.49 µM) | MIC (Streptococcus pneumoniae [12]): 8 µg/mL (≈ 19.9 µM) | MIC (Staphylococcus aureus [13]): 4 µg/mL (≈ 9.96 µM) | MIC (Staphylococcus aureus [14]): 0.06 µg/mL (≈ 0.149 µM) | MIC (Streptococcus pneumoniae [15]): 0.5 µg/mL (≈ 1.25 µM) | MIC (Staphylococcus aureus [16]): 1 µg/mL (≈ 2.49 µM) | MIC (Staphylococcus aureus [17]): 0.06 µg/mL (≈ 0.149 µM) | MIC50 (Staphylococcus aureus [17]): 0.06 µg/mL (≈ 0.149 µM) | MIC (Streptococcus pneumoniae [18]): 8 µg/mL (≈ 19.9 µM) | MIC (Streptococcus pneumoniae [19]): 4 µg/mL (≈ 9.96 µM) | MIC50 (Staphylococcus aureus [20]): 2 µg/mL (≈ 4.98 µM) | MIC90 (Staphylococcus aureus [20]): 8 µg/mL (≈ 19.9 µM) | MIC (Streptococcus pneumoniae [21]): 2 µg/mL (≈ 4.98 µM) | MIC (Moraxella catarrhalis): 0.06 µg/mL (≈ 0.149 µM) | MIC50 (Moraxella catarrhalis): 0.06 µg/mL (≈ 0.149 µM) | MIC90 (Moraxella catarrhalis): 0.06 µg/mL (≈ 0.149 µM) | MIC (Streptococcus pneumoniae [22]): 0.12 µg/mL (≈ 0.299 µM) | MIC50 (Streptococcus agalactiae): 0.25 µg/mL (≈ 0.623 µM) | MIC90 (Streptococcus agalactiae): 0.25 µg/mL (≈ 0.623 µM) | MIC (Streptococcus pyogenes): 0.12 µg/mL (≈ 0.299 µM) | MIC50 (Streptococcus pyogenes): 0.12 µg/mL (≈ 0.299 µM) | MIC90 (Streptococcus pyogenes): 0.25 µg/mL (≈ 0.623 µM) | MIC50 [23]: 2 µg/mL (≈ 4.98 µM) | MIC90 [23]: 4 µg/mL (≈ 9.96 µM) | MIC (Streptococcus pneumoniae [24]): 4 µg/mL (≈ 9.96 µM) | MIC50 [25]: 0.06 µg/mL (≈ 0.149 µM) | MIC (Staphylococcus aureus [26]): 8 µg/mL (≈ 19.9 µM) | MIC50 [27]: 0.12 µg/mL (≈ 0.299 µM) | MIC90 [27]: 0.25 µg/mL (≈ 0.623 µM) | MIC50 (Escherichia coli): 32 µg/mL (≈ 79.7 µM) | MIC90 (Escherichia coli): 128 µg/mL (≈ 319 µM) | MIC50 (Enterococcus faecium): 4 µg/mL (≈ 9.96 µM) | MIC90 (Enterococcus faecium): > 16 µg/mL | MIC50 (Staphylococcus aureus [28]): 2 µg/mL (≈ 4.98 µM) | MIC90 (Staphylococcus aureus [28]): 8 µg/mL (≈ 19.9 µM) | MIC50 (Citrobacter freundii): 2 µg/mL (≈ 4.98 µM) | MIC90 (Citrobacter freundii): > 8 µg/mL | MIC50 (Klebsiella aerogenes): 0.12 µg/mL (≈ 0.299 µM) | MIC90 (Klebsiella aerogenes): 0.25 µg/mL (≈ 0.623 µM) | MIC (Streptococcus pneumoniae [29]): 16 µg/mL (≈ 39.9 µM) | MIC50 (Haemophilus influenzae): 0.015 µg/mL (≈ 0.0374 µM) | MIC90 (Haemophilus influenzae): 0.03 µg/mL (≈ 0.0747 µM) | MIC50 (Streptococcus pneumoniae [30]): 0.25 µg/mL (≈ 0.623 µM) | MIC90 (Streptococcus pneumoniae [30]): 4 µg/mL (≈ 9.96 µM)
